Test results as given in PMC10568961 (Research in Pharmaceutical Sciences, 2023).
≈ marks a conversion by molar mass, not a printed value. Like-named read-outs stand apart in the source and are kept apart here. Marks after values point to notes of the source that are not given here. Blank lines part the entries; values can stand above or below the compound they belong to.

Assays:
A549 cells [1] = experiment: Scratch assay of cell migration; format: cell-based, human
Outline: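 A549 monolayers were grown to 90–100% confluence in 24 h, scratched with a pipette tip and washed with PBS; initial gap width was measured at ×400. Cells were then kept in serum-free medium with test compound (0–150 μg/mL) or cisplatin (1 μg/mL) at 37 °C, 5% CO2. Gap widths were read by phase-contrast at each time point to 72 h, giving % wound closure. Three repeats.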

[2] = system: MRC-5 (human lung fibroblast) cells; experiment: Trypan blue dye exclusion assay, MRC-5 cells; format: cell-based
Outline: (§1)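 Cells were seeded at 5,000/well for 24 h: MRC-5 in EMEM and A549 in F-12K, each with 10% FBS. They were then given test compound (50, 100, 150 μg/mL), cisplatin (0.5, 1, 2 μg/mL) or 0.5% DMSO control for 24–72 h at 37 °C, 5% CO2. After trypsinisation, viable cells were counted by trypan blue exclusion on a hemocytometer (quadruplicate wells). IC50 came from growth curves. At least three repeats.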

[3] = system: A549 (human lung carcinoma) cells; experiment: Trypan blue dye exclusion assay, A549 cells; format: cell-based
Outline: as §1

A549 cells [4] = experiment: Matrigel invasion assay; format: cell-based, human
Outline: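 Matrigel was diluted in cold serum-free medium and gelled overnight at 37 °C in Transwell upper chambers. A549 cells were added in serum-free medium with test compound (0–150 μg/mL) or cisplatin (1 μg/mL), with 10% FBS below as chemoattractant, for 24 and 48 h at 37 °C. Invaded cells were fixed (3.7% paraformaldehyde, methanol), stained with crystal violet and counted in five fields. % invasion was set against uncoated membrane. Three repeats.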

[5] = system: MRC-5 (human lung fibroblast) cells; experiment: MTS cell viability assay, MRC-5 cells; format: cell-based
[6] = MTS cell viability assay, MRC-5 cells; format: cell-based, human; conditions: human, MRC-5 lung fibroblast cells
[7] = system: A549 (human lung carcinoma) cells; experiment: MTS cell viability assay, A549 cells; format: cell-based; conditions: for viability at 50 µg/mL / viability at 100 µg/mL / viability at 150 µg/mL: read-out: Cell viability (%)

Compound: N.N.[Cl][Pt][Cl] [DDP, cis-diamminedichloroplatinum II]
Gap closure (%) (A549 cells [1]; A549, 0.5 μg/mL, 0 h): 0%
Gap closure (%) (A549 cells [1]; A549, 0.5 μg/mL, 24 h): 3.09 ± 0.25^a,b %
Gap closure (%) (A549 cells [1]; A549, 0.5 μg/mL, 48 h): 4.36 ± 0.60^a %
Gap closure (%) (A549 cells [1]; A549, 0.5 μg/mL, 72 h): 4.77 ± 0.19^a %
Gap closure (%) (A549 cells [1]; A549, 1 μg/mL, 0 h): 0%
Gap closure (%) (A549 cells [1]; A549, 1 μg/mL, 24 h): 2.52 ± 0.16^a,b %
Gap closure (%) (A549 cells [1]; A549, 1 μg/mL, 48 h): 3.18 ± 0.04^a,b %
Gap closure (%) (A549 cells [1]; A549, 1 μg/mL, 72 h): 3.55 ± 0.42^a %
Gap closure (%) (A549 cells [1]; A549, 2 μg/mL, 0 h): 0%
Gap closure (%) (A549 cells [1]; A549, 2 μg/mL, 24 h): 2.38 ± 0.06^a,b %
Gap closure (%) (A549 cells [1]; A549, 2 μg/mL, 48 h): 2.92 ± 0.04^a,b %
Gap closure (%) (A549 cells [1]; A549, 2 μg/mL, 72 h): 3.53 ± 0.16^a,b %
Number of cells ([2]; MRC-5, 0.5 μg/mL, 24 h): 13,900 ± 302^b
Number of cells ([2]; MRC-5, 0.5 μg/mL, 48 h): 15,666 ± 418^a,b
Number of cells ([2]; MRC-5, 0.5 μg/mL, 72 h): 21,100 ± 488^a,b
Number of cells ([2]; MRC-5, 1 μg/mL, 24 h): 13,516 ± 414
Number of cells ([2]; MRC-5, 1 μg/mL, 48 h): 15,400 ± 347^a,b
Number of cells ([2]; MRC-5, 1 μg/mL, 72 h): 20,500 ± 465^a,b
Number of cells ([2]; MRC-5, 2 μg/mL, 24 h): 12,933 ± 396^a
Number of cells ([2]; MRC-5, 2 μg/mL, 48 h): 14,933 ± 292^b
Number of cells ([2]; MRC-5, 2 μg/mL, 72 h): 19,666 ± 389^a,b
Number of cells ([3]; A549, 0.5 μg/mL, 24 h): 14,000± 310^a,b
Number of cells ([3]; A549, 0.5 μg/mL, 48 h): 14,050 ± 523^a,b
Number of cells ([3]; A549, 0.5 μg/mL, 72 h): 16,666 ± 420^b
Number of cells ([3]; A549, 1 μg/mL, 24 h): 11,250± 545^a,b
Number of cells ([3]; A549, 1 μg/mL, 48 h): 11,616 ± 590^a,b
Number of cells ([3]; A549, 1 μg/mL, 72 h): 12,833 ± 564^a,b
Number of cells ([3]; A549, 2 μg/mL, 24 h): 8,583± 589^a,b
Number of cells ([3]; A549, 2 μg/mL, 48 h): 9,833 ± 650^a,b
Number of cells ([3]; A549, 2 μg/mL, 72 h): 8,983 ± 310^a,b
Invasion (%) (A549 cells [4]; A549, 0.5 μg/mL, 24 h): 29.01 ± 4.99^a,b %
Invasion (%) (A549 cells [4]; A549, 0.5 μg/mL, 48 h): 18.62 ± 3.11^a,b %
Invasion (%) (A549 cells [4]; A549, 1 μg/mL, 24 h): 26.12 ± 4.22^a,b %
Invasion (%) (A549 cells [4]; A549, 1 μg/mL, 48 h): 16.13 ± 2.66^a,b %
Invasion (%) (A549 cells [4]; A549, 2 μg/mL, 24 h): 20.91 ± 2.05^a,b %
Invasion (%) (A549 cells [4]; A549, 2 μg/mL, 48 h): 14.42 ± 1.57^a,b %
IC50 values, MRC-5 cells ([5]; MTS assay, 72-h): > 2 µg/mL

IC50 ([3]; Homo sapiens, A549, 72 h, read-out: IC50 values, A549 cells): 97.7 ± 4.23 µg/mL (≈ 160 µM)
IC50 ([7]; A549, 72 h, read-out: IC50 values, A549 cells): 106 ± 3.52 µg/mL (≈ 175 µM)
Compound: COc1ccc(-c2cc(=O)c3c(O)cc(O[C@@H]4O[C@H](CO[C@@H]5O[C@@H](C)[C@H](O)[C@@H](O)[C@H]5O)[C@@H](O)[C@H](O)[C@H]4O)cc3o2)cc1O [Diosmin, diosmin]
Gap closure (%) (A549 cells [1]; A549, 50 μg/mL, 0 h): 0%
Gap closure (%) (A549 cells [1]; A549, 50 μg/mL, 24 h): 4.88 ± 0.82^a %
Gap closure (%) (A549 cells [1]; A549, 50 μg/mL, 48 h): 7.58 ± 1.07^a,b %
Gap closure (%) (A549 cells [1]; A549, 50 μg/mL, 72 h): 10.82 ± 1.10^b %
Gap closure (%) (A549 cells [1]; A549, 100 μg/mL, 0 h): 0%
Gap closure (%) (A549 cells [1]; A549, 100 μg/mL, 24 h): 3.97 ± 0.26^a %
Gap closure (%) (A549 cells [1]; A549, 100 μg/mL, 48 h): 6.08 ± 0.87^a %
Gap closure (%) (A549 cells [1]; A549, 100 μg/mL, 72 h): 8.24 ± 0.67^a,b %
Gap closure (%) (A549 cells [1]; A549, 150 μg/mL, 0 h): 0%
Gap closure (%) (A549 cells [1]; A549, 150 μg/mL, 24 h): 3.32 ± 0.19^a,b %
Gap closure (%) (A549 cells [1]; A549, 150 μg/mL, 48 h): 5.32 ± 0.64^a %
Gap closure (%) (A549 cells [1]; A549, 150 μg/mL, 72 h): 6.84 ± 0.55^a,b %
IC50 ([2]; Homo sapiens, MRC5, 72 h, read-out: IC50 value, MRC-5 cells): > 150 µg/mL
Number of cells ([2]; MRC-5, 50 μg/mL, 24 h): 11,666± 387^a,b
Number of cells ([2]; MRC-5, 50 μg/mL, 48 h): 14,583 ± 489^b
Number of cells ([2]; MRC-5, 50 μg/mL, 72 h): 19,583 ± 405^a,b
Number of cells ([2]; MRC-5, 100 μg/mL, 24 h): 9,583 ± 463^a,b
Number of cells ([2]; MRC-5, 100 μg/mL, 48 h): 12,083 ± 723^a
Number of cells ([2]; MRC-5, 100 μg/mL, 72 h): 17,500 ± 456^a,b
Number of cells ([2]; MRC-5, 150 μg/mL, 24 h): 6,666± 709^a,b
Number of cells ([2]; MRC-5, 150 μg/mL, 48 h): 10,000 ± 630^a,b
Number of cells ([2]; MRC-5, 150 μg/mL, 72 h): 15,833 ± 544^a,b
Number of cells ([3]; A549, 50 μg/mL, 24 h): 13,333± 444^a,b
Number of cells ([3]; A549, 50 μg/mL, 48 h): 18,333 ± 510^b
Number of cells ([3]; A549, 50 μg/mL, 72 h): 26,250 ± 392^a,b
Number of cells ([3]; A549, 100 μg/mL, 24 h): 10,833± 487^a,b
Number of cells ([3]; A549, 100 μg/mL, 48 h): 13,750 ± 538^a,b
Number of cells ([3]; A549, 100 μg/mL, 72 h): 18,750 ± 426^a,b
Number of cells ([3]; A549, 150 μg/mL, 24 h): 6,666± 539^a,b
Number of cells ([3]; A549, 150 μg/mL, 48 h): 8,750 ± 572^a,b
Number of cells ([3]; A549, 150 μg/mL, 72 h): 11,250 ± 559^a,b
Invasion (%) (A549 cells [4]; A549, 50 μg/mL, 24 h): 43.51 ± 2.39^a,b %
Invasion (%) (A549 cells [4]; A549, 50 μg/mL, 48 h): 38.05 ± 5.14^a,b %
Invasion (%) (A549 cells [4]; A549, 100 μg/mL, 24 h): 38.60 ± 3.31^a,b %
Invasion (%) (A549 cells [4]; A549, 100 μg/mL, 48 h): 31.39 ± 2.71^a,b %
Invasion (%) (A549 cells [4]; A549, 150 μg/mL, 24 h): 34.79 ± 3.59^a,b %
Invasion (%) (A549 cells [4]; A549, 150 μg/mL, 48 h): 27.60 ± 1.62^a,b %
Invasion (%) (A549 cells [4]; A549, 150 μg/mL, 48 h, listed as diosmin): 27.60 ± 1.62%
viability at 24 h, 50 μg/mL [6]: 80.9 ± 8.46%
viability at 24 h, 100 μg/mL [6]: 54.7 ± 7.45%
viability at 24 h, 150 μg/mL [6]: 44.9 ± 5.58%
viability at 48 h, 50 μg/mL [6]: 78 ± 9.3%
viability at 48 h, 100 μg/mL [6]: 53.9 ± 9.19%
viability at 48 h, 150 μg/mL [6]: 47.5 ± 2.05%
viability at 72 h, 50 μg/mL [6]: 86.7 ± 1.38%
viability at 72 h, 100 μg/mL [6]: 71 ± 9.54%
viability at 72 h, 150 μg/mL [6]: 49.9 ± 8.02%
IC50 ([5]; Homo sapiens, MRC5, 72 h, read-out: IC50 values, MRC-5 cells): 150 ± 6.32 µg/mL (≈ 246 µM)
viability at 50 µg/mL ([7]; A549, 24 h): 72.3 ± 3.23%
viability at 100 µg/mL ([7]; A549, 24 h): 61.6 ± 4.07%
viability at 150 µg/mL ([7]; A549, 24 h): 45.6 ± 4.59%
viability at 50 µg/mL ([7]; A549, 48 h): 71.1 ± 1.37%
viability at 100 µg/mL ([7]; A549, 48 h): 57.6 ± 5.15%
viability at 150 µg/mL ([7]; A549, 48 h): 47.3 ± 6.78%
viability at 50 µg/mL ([7]; A549, 72 h): 54.9 ± 3.43%
viability at 100 µg/mL ([7]; A549, 72 h): 50.7 ± 1.19%
viability at 150 µg/mL ([7]; A549, 72 h): 35.6 ± 5.95%
